Data as given in ChEMBL document CHEMBL1782055, “2,3-dideoxy hex-2-enopyranosid-4-uloses as promising new anti-tubercular agents: design, synthesis, biological evaluation and SAR studies” (Eur J Med Chem, 2011).

How the values were obtained:
Assay type in all cases: functional
[1] = test system: Mycobacterium tuberculosis; experiment: Antitubercular activity against isoniazid-resistant Mycobacterium tuberculosis 433 after 24 hrs by BACTEC radiometric susceptibility assay; conditions: Mycobacterium tuberculosis, 433, 24 h
Method in brief: (§1)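 BACTEC radiometric assay in 7H12 (12B) medium with 14C-palmitic acid as substrate; 14CO2 output read daily as Growth Index (GI) at 37 °C ± 1 °C. H37Rv inoculum grown in 12B vial to GI around 300. Compounds dissolved in DMSO. Control vial held 1:100 diluted bacterial suspension. Reading continued until control GI reached 30 or more. Daily change in GI compared with control to set susceptibility and MIC.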

[2] = test system: Mycobacterium tuberculosis; experiment: Antitubercular activity against rifampin and isoniazid-resistant Mycobacterium tuberculosis TB-1678/05 after 24 hrs by BACTEC radiometric susceptibility assay; conditions: TB-1678/05, 24 h; method in brief: as §1
[3] = test system: Mycobacterium tuberculosis; experiment: Antitubercular activity against ethambutol-resistant Mycobacterium tuberculosis TB-2506/06 after 24 hrs by BACTEC radiometric susceptibility assay; conditions: TB-2506/06, 24 h; method in brief: as §1
[4] = test system: Mycobacterium tuberculosis; experiment: Antitubercular activity against rifampin and isoniazid-resistant Mycobacterium tuberculosis 2643 after 24 hrs by BACTEC radiometric susceptibility assay; conditions: Mycobacterium tuberculosis, 2643, 24 h; method in brief: as §1

Measured: MIC

CC(C)CCO[C@@H]1C=CC(=O)[C@@H](COC(=O)C(C)(C)C)O1
1.56 µg/mL: [1] | [2] | [3] | [4]
